Legend:
[1] = target: T1, Growth hormone secretagogue receptor type 1 (Homo sapiens, UniProt Q92847); assay: Antagonist activity at recombinant human GHSR1a expressed in HEK293 cells assessed as inhibition of ghrelin-induced intracellular calcium release incubated for 20 secs and measured after 2 mins by FLIPR assay; format: functional, cell-based
Summary of the method: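 HEK293/GHSR1a cells were dye-loaded for 30-60 min. Compounds and 10 nM ghrelin were added at t = 20 s, with a 15 min compound preincubation described. Calcium response was read for 2 min. IC50 was taken from dose-response fits of the reduction in ghrelin response; mean of at least two independent runs done in triplicate.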

[2] = target: T1, Growth hormone secretagogue receptor type 1; assay: Inverse agonist at recombinant human GHSR1a expressed in HEK293 cells assessed as decrease in IP1 accumulation after 1 hr by IP1-d2-based HTRF assay; format: functional, cell-based
Summary of the method: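 HEK293 cells stably expressing human GHSR1a were seeded on Matrigel in complete DMEM for 18–22 h at 37 °C, 5% CO2. Compound in stimulation buffer was applied for 1 h at 37 °C. IP1-d2 and Tb-cryptate were then added for 1 h at room temperature, with HTRF read at 620/665 nm. Mean of at least two independent runs in triplicate.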

[3] = Clearance in mouse liver microsomes at 0.625 uM preincubated for 5 mins followed by NADPH addition and measured after 60 mins by LC-MS/MS analysis; format: ADME, microsome; conditions: read-out: CLH
Summary of the method: (§1)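 Liver microsomes (0.625 mg/mL protein) in 50 mM potassium phosphate pH 7.4 with 0.625 µM test item, prewarmed 5 min at 37 °C. Reaction started with NADPH (5 mM solution). Samples taken at 0, 5, 15, 30 and 60 min into cold MeCN with internal standard, analysed by LC-MS/MS. Intrinsic clearance derived by the half-life approach.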

[4] = Clearance in human liver microsomes at 0.625 uM preincubated for 5 mins followed by NADPH addition and measured after 60 mins by LC-MS/MS analysis; format: ADME, microsome; conditions: read-out: CLH; summary of the method: as §1
[5] = target: T1, Growth hormone secretagogue receptor type 1; assay: Agonist activity at recombinant human GHSR1a expressed in HEK293 cells assessed as induction of intracellular calcium release after 15 mins by FLIPR assay; format: functional, cell-based; conditions: read-out: EC50
Summary of the method: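 HEK293 cells stably expressing human GHSR1a, seeded 24 h before the run, then loaded with calcium dye for 30-60 min at room temperature or 37 °C. DMSO-dissolved compounds were added and intracellular calcium release was monitored by FLIPR fluorescence.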

[6] = Clearance in dog liver microsomes at 0.625 uM preincubated for 5 mins followed by NADPH addition and measured after 60 mins by LC-MS/MS analysis; format: ADME, Canis lupus familiaris, microsome; conditions: read-out: CLH; summary of the method: as §1
[7] = Clearance in rat liver microsomes at 0.625 uM preincubated for 5 mins followed by NADPH addition and measured after 60 mins by LC-MS/MS analysis; format: ADME, microsome; conditions: read-out: CLH; summary of the method: as §1

T1 sequence (Q92847 whole entry): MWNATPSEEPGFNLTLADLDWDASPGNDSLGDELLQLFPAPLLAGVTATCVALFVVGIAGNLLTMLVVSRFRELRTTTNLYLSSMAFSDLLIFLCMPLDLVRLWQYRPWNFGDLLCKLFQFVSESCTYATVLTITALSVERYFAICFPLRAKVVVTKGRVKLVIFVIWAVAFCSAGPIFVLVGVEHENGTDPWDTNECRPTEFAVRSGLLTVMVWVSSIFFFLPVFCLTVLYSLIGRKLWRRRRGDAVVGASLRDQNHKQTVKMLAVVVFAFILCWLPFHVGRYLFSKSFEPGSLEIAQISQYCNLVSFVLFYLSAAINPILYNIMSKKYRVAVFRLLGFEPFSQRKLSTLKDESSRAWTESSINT

IC50 [1] [nM]	EC50 ([2]; hek293)	EC50 ([2]; read-out: EC50) [nM]	microsomal CLint at 0.625 µM [3] [µL/min/mg]	microsomal CLint at 0.625 µM [4] [µL/min/mg]	EC50 [5] [nM]	microsomal CLint at 0.625 µM [6] [µL/min/mg]	microsomal CLint at 0.625 µM [7] [µL/min/mg]	Compound
> 30000	Not Active							Cc1cc(-c2ccc3c(c2)CCC3N2CCC(N(C)C(=O)N[C@@H](C)c3ccc(C(=O)O)c(Cl)c3Cl)CC2)ncn1 (some centres not stated)
120		85.7						COc1ccc2c(c1)CCC2N1CCC(N(C)C(=O)N[C@@H](C)c2ccc(OC)c(Cl)c2Cl)CC1 (some centres not stated)
240		70	244	79.8				COc1ccc([C@H](C)NC(=O)N(C)C2CCN(C3CCc4cc(-n5nccn5)ccc43)CC2)c(Cl)c1Cl (some centres not stated)
1170		189						Cc1ccc2c(c1)CCC2N1CCC(N(C)C(=O)N[C@@H](C)c2ccc(O)c(Cl)c2Cl)CC1 (some centres not stated)
8080		2160						Cc1cc(-c2ccc3c(c2)CCC3N2CCC(N(C)C(=O)N[C@H](c3ccc(-c4cnccn4)c(Cl)c3Cl)C(F)(F)F)CC2)ncn1 (some centres not stated)
303		96						COC(=O)c1ccc([C@H](C)NC(=O)N(C)C2CCN(C3CCc4cc(-c5cc(C)ncn5)ccc43)CC2)c(Cl)c1Cl (some centres not stated)
4010	Not Active				> 30000			Cc1cc(-c2ccc3c(c2)CC[C@H]3N2CC3(CCN(C(=O)N[C@@H](C)c4cccc(Cl)c4Cl)CC3)C2)ncn1
919	Not Active							C[C@H](NC(=O)N(C)C1CCN(C2CCc3ccccc32)CC1)c1ccc(C#CC2CC2)c(Cl)c1Cl (some centres not stated)
798		634						C[C@H](NC(=O)N(C)C1CCN(C2CCc3cc(-c4ncccn4)ccc32)CC1)c1ccc(C#CC2CC2)c(Cl)c1Cl (some centres not stated)
2700	Not Active							Cc1cc(-c2ccc3c(c2)CCC3N2CCC(N(C)C(=O)NCc3cccc(Cl)c3Cl)CC2)ncn1 (configuration not stated)
80		51	42.6	53.9		62.3	19.2	Cc1cc(-c2ccc3c(c2)CCC3N2CCC(N(C)C(=O)N[C@@H](C)c3ccc(C#CC4CC4)c(Cl)c3Cl)CC2)ncn1 (some centres not stated)
148	Not Active							Cc1cc(-c2ccc3c(c2)CCC3N2CCC(N(C)C(=O)N[C@@H](C)c3ccc(C#CC4CC4)c(Cl)c3Cl)C2)ncn1 (some centres not stated)
1510	Not Active		70.4	47.1				COc1ccc([C@H](C)NC(=O)N(C)C2CCN(C3CCc4cc(N)ccc43)CC2)c(Cl)c1Cl (some centres not stated)
85.9		84.8						C[C@H](NC(=O)N(C)C1CCN(C2CCc3cc(-c4cncnc4)ccc32)CC1)c1ccc(C#CC2CC2)c(Cl)c1Cl (some centres not stated)
156		10.6	157	165		137	65.6	C#Cc1ccc([C@H](C)NC(=O)N(C)C2CCN(C3CCc4cc(-c5cc(C)ncn5)ccc43)CC2)c(Cl)c1Cl (some centres not stated)
530		363						Cc1cc(-c2ccc3c(c2)CCC3N2CCC(N(C)C(=O)N[C@@H](C)c3ccc(C#CC4CC4)c(Cl)c3Cl)C(C)(C)C2)ncn1 (some centres not stated)
1300	Not Active		117	87.1				COc1ccc([C@H](C)NC(=O)N(C)C2CCN(C3CCc4cc(O)ccc43)CC2)c(Cl)c1Cl (some centres not stated)
5400		970						Cc1cc(-c2ccc3c(c2)CCC3N2CCC(N(C)C(=O)N[C@@H](CC3CC3)c3cccc(Cl)c3Cl)CC2)ncn1 (some centres not stated)
315		40.7	388	241			271	COc1ccc([C@H](C)NC(=O)N(C)C2CCN(C3CCc4cc(Cl)ccc43)CC2)c(Cl)c1Cl (some centres not stated)

IC50 [1] [nM]	EC50 ([2]; hek293)	EC50 ([2]; read-out: EC50) [nM]	microsomal CLint at 0.625 µM [3] [µL/min/mg]	microsomal CLint at 0.625 µM [4] [µL/min/mg]	EC50 [5] [nM]	microsomal CLint at 0.625 µM [6] [µL/min/mg]	microsomal CLint at 0.625 µM [7] [µL/min/mg]	Compound
282		117						Cc1ccc2c(c1)CCC2N1CCC(N(C)C(=O)N[C@@H](C)c2ccc(C#CC3CC3)c(Cl)c2Cl)CC1 (some centres not stated)
2330	Not Active				> 30000			Cc1cc(-c2ccc3c(c2)CCC3N2CCC(N(C)C(=O)NC(C)c3cccc(Cl)c3Cl)CC2)ncn1 (configuration not stated)
192		306						CC[C@H](NC(=O)N(C)C1CCN(C2CCc3cc(-c4cc(C)ncn4)ccc32)CC1)c1ccc(C#CC2CC2)c(Cl)c1Cl (some centres not stated)
> 30000	Not Active				> 30000			Cc1cn2cc(CNC(=O)N(C)C3CCN(C)CC3)nc2s1
2000	Not Active							Cc1ccc2c(c1)CCC2N1CCC(N(C)C(=O)N[C@@H](C)c2ccc(C#C[Si](C)(C)C)c(Cl)c2Cl)CC1 (some centres not stated)
4540		484						Cc1cc(-c2ccc3c(c2)CCC3N2CCC(N(C)C(=O)N[C@@H](CC3CC3)c3ccc(-c4cnccn4)c(Cl)c3Cl)CC2)ncn1 (some centres not stated)
1130	Not Active							Cc1cc(-c2ccc3c(c2)CCC3N2CCC(N(C)C(=O)NCc3ccc(C#CC4CC4)c(Cl)c3Cl)CC2)ncn1 (configuration not stated)
2870		298						Cc1cc(-c2ccc3c(c2)CCC3N2CCC(N(C)C(=O)N[C@@H](C)c3ccc(C4CC4)c(Cl)c3Cl)CC2)ncn1 (some centres not stated)
329		73	217	80.3		168	143	COc1ccc([C@H](C)NC(=O)N(C)C2CCN(C3CCc4cc(C)ccc43)CC2)c(Cl)c1Cl (some centres not stated)
171		67	122	94.2		241	69.5	COc1ccc([C@H](C)NC(=O)N(C)C2CCN(C3CCc4cc(-c5cc(C)ncn5)ccc43)CC2)c(Cl)c1Cl (some centres not stated)
1210		483			> 30000			Cc1cc(-c2ccc3c(c2)CC[C@H]3N2CC3(CCN(C(=O)N[C@@H](C)c4ccc(-c5cnccn5)c(Cl)c4Cl)CC3)C2)ncn1
> 30000	Not Active				> 30000			Cc1cn2cc(C(C)NC(=O)N(C)C3CCN(C)CC3)nc2s1 (configuration not stated)
1800		439						COc1ccc([C@H](CC2CC2)NC(=O)N(C)C2CCN(C3CCc4cc(-c5cc(C)ncn5)ccc43)CC2)c(Cl)c1Cl (some centres not stated)
1280		1280						Cc1cc(-c2ccc3c(c2)CC[C@@H]3N2CCC(N(C)C(=O)N[C@@H](C)c3ccc(C#CC4CC4)c(Cl)c3Cl)CC2)ncn1
2920		937						CCN(C(=O)N[C@@H](C)c1ccc(C#CC2CC2)c(Cl)c1Cl)C1CCN(C2CCc3cc(-c4cc(C)ncn4)ccc32)CC1 (some centres not stated)
369		194			> 30000			Cc1cc(-c2ccc3c(c2)CCC3N2CCC(N(C)C(=O)N[C@@H](C)c3ccc(-c4cnccn4)c(Cl)c3Cl)CC2)ncn1 (some centres not stated)
106	Not Active							C#Cc1ccc([C@H](C)NC(=O)N(C)C2CCN(C3CCc4cc(C)ccc43)CC2)c(Cl)c1Cl (some centres not stated)
2370	Not Active							Cc1ccc2c(c1)CCC2N1CCC(N(C)C(=O)N[C@@H](C)c2ccc(C3CC3)c(Cl)c2Cl)CC1 (some centres not stated)
571		121						Cc1cc(-c2ccc3c(c2)CCC3N2CCC(N(C)C(=O)N[C@@H](C)c3ccc(N)c(Cl)c3Cl)CC2)ncn1 (some centres not stated)
